Test results: ChEMBL document CHEMBL3232873, “Development of a bioavailable μ opioid receptor (MOPr) agonist, δ opioid receptor (DOPr) antagonist peptide that evokes antinociception without development of acute tolerance” (J Med Chem, 2014)
Active and inactive are the calls of the source. *1 amine or outer side, *2 acyl side, *3 side chain or, on linkers, in order; H or OH if unused. Where a SMILES comes first, the peptide text is derived from it. Bridges are numbered along the chain shown (N, C = ends). [ ]: non-standard residue; d: D form. The star is where a group is joined. βGlc = OC[C@H]1O[C@@H](*)[C@H](O)[C@@H](O)[C@@H]1O; Dmt = Cc1cc(O)cc(C)c1C[C@H](N)C(=O)O; dPen = CC(C)(S)[C@@H](N)C(=O)O; Aic = NC1(C(=O)O)Cc2ccccc2C1; CH2CH2 = C(C[*:2])[*:1]

What was measured:
Mus musculus [1] = experiment: Antinociceptive effect in C57BL/6 mouse assessed as tail withdrawal latency at 10 mg/kg, ip measured between 30 and 60 mins by warm water tail withdrawal assay relative to 20 secs cutoff time; format: functional, organism-based; parameters: dose 10 mg/kg
Mus musculus [2] = experiment: Antinociceptive effect in C57BL/6 mouse assessed as tail withdrawal latency at 10 mg/kg, ip by warm water tail withdrawal assay relative to 20 secs cutoff time; format: functional; details: route intraperitoneal
Procedure, shortened: (§1)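 Adult male and female C57BL/6 mice (20–35 g, 8–16 weeks). Saline ip, then baseline latency 30 min later. Cumulative ip doses in saline were given at 30 min intervals, with latency read 30 min after each dose. Tail tip (2–3 cm) placed in 50 °C water; withdrawal or flick latency recorded, 20 s cutoff.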

Mus musculus [3] = experiment: Antinociceptive effect in C57BL/6 mouse assessed as tail withdrawal latency at 10 mg/kg, ip by warm water tail withdrawal assay in presence of 3.2 mg/kg, ip naltrexone nonselective opioid antagonist; format: functional, organism-based
Procedure, shortened: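 C57BL/6 mice, both sexes. Saline or 3.2 mg/kg naltrexone ip 30 min before 10 mg/kg test compound ip, all in saline. Tail-withdrawal latency in 50 °C water (20 s cutoff) read 30 min after pretreatment and 30 min after test injection.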

[4] = target: Kappa-type opioid receptor (Homo sapiens) (UniProt P41145); experiment: Agonist activity at human kappa opioid receptor expressed in rat C6 cells assessed as stimulation of [35S]-GTPgammaS binding after 1 hr by GF/C filters relative to control; format: functional, cell-based
Mus musculus [5] = species: Mus musculus; experiment: Antinociceptive effect in C57BL/6 mouse assessed as tail withdrawal latency by warm water tail withdrawal assay relative to 20 secs cutoff time; format: functional, organism-based; procedure, shortened: as §1
Mus musculus [6] = experiment: Antinociceptive effect in C57BL/6 mouse assessed as maximum effect at 10 mg/kg, ip after 30 mins by acute tolerance/warm water tail withdrawal assay; format: functional, organism-based; parameters: dose 10 mg/kg
Procedure, shortened: (§2)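 Separate groups of C57BL/6 mice got ip saline or 10 mg/kg compound after baseline, with 50 °C tail-withdrawal latency (20 s cutoff) at 15, 30, 45, 60 and 90 min. At 90–120 min all mice received 10 mg/kg ip, read at 15, 30, 60 and 90 min. AUC over baseline was computed per mouse and averaged by group; naive and pretreated groups compared by t-test.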

[7] = target: Delta-type opioid receptor (Rattus norvegicus) (UniProt P33533); experiment: Agonist activity at rat delta opioid receptor expressed in rat C6 cells assessed as stimulation of [35S]-GTPgammaS binding after 1 hr by GF/C filters relative to control; format: functional, cell-based
Procedure, shortened: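 Membranes (10–20 μg protein) from C6 glioma cells stably expressing rat DOPr, incubated 1 h at room temperature in 50 mM Tris-HCl, 100 mM NaCl, 5 mM MgCl2, pH 7.4, with 0.1 nM [35S]GTPγS, 30 μM GDP and varied peptide concentrations. GF/C filtration, scintillation counting. […] At least three assays in duplicate.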

Mus musculus [8] = experiment: Antinociceptive effect in C57BL/6 mouse assessed as maximum effect at 10 mg/kg, ip after 90 mins followed by treated with second dose measured up to 200 mins by acute tolerance/warm water tail withdrawal assay; format: functional, organism-based; parameters: dose 10 mg/kg; procedure, shortened: as §2
Mus musculus [9] = experiment: Antinociceptive effect in C57BL/6 mouse assessed as maximum effect at 10 mg/kg, ip after 90 mins by acute tolerance/warm water tail withdrawal assay; format: functional, organism-based; parameters: dose 10 mg/kg; procedure, shortened: as §2
[10] = target: Delta-type opioid receptor (Rattus norvegicus) (UniProt P33533); experiment: Antagonist activity at rat delta opioid receptor expressed in rat C6 cells assessed as [35S]-GTPgammaS binding after 1 hr by GF/C filters; format: functional, cell-based
Procedure, shortened: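 Membranes (10–20 μg protein/well) from C6 glioma cells stably expressing rat DOPr were incubated 1 h at room temperature in 50 mM Tris-HCl, 100 mM NaCl, 5 mM MgCl2, pH 7.4, with 0.1 nM [35S]GTPγS and 30 μM GDP. Bound label was filtered, washed 10× with cold buffer, and scintillation-counted. Ke was derived by formula using a single peptide concentration. Mean ± SEM, ≥3 assays in duplicate.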

[11] = target: Mu-type opioid receptor (Rattus norvegicus) (UniProt P33535); experiment: Agonist activity at rat mu opioid receptor expressed in rat C6 cells assessed as stimulation of [35S]-GTPgammaS binding after 1 hr by GF/C filters relative to control; format: functional, cell-based
Procedure, shortened: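 C6 glioma membranes (rat MOPr, stable; 10–20 μg protein) incubated 1 h at room temperature in 50 mM Tris-HCl, 100 mM NaCl, 5 mM MgCl2, pH 7.4, with 0.1 nM [35S]GTPγS, 30 μM GDP and varying peptide concentrations. GF/C filtration, counting. […] EC50 and maximum from nonlinear regression. At least three assays in duplicate.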

Delta-type opioid receptor (Rattus norvegicus), sequence (P33533 whole entry): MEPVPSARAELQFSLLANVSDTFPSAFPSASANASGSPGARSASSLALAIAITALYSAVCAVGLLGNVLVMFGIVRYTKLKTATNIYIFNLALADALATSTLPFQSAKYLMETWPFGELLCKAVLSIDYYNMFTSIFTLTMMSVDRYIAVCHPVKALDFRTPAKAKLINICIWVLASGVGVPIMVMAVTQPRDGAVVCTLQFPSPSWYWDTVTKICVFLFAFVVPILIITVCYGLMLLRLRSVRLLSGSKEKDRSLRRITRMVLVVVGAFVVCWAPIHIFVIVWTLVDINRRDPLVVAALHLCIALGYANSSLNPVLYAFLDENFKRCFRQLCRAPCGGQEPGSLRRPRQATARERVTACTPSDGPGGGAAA
Kappa-type opioid receptor (Homo sapiens), sequence (P41145 whole entry): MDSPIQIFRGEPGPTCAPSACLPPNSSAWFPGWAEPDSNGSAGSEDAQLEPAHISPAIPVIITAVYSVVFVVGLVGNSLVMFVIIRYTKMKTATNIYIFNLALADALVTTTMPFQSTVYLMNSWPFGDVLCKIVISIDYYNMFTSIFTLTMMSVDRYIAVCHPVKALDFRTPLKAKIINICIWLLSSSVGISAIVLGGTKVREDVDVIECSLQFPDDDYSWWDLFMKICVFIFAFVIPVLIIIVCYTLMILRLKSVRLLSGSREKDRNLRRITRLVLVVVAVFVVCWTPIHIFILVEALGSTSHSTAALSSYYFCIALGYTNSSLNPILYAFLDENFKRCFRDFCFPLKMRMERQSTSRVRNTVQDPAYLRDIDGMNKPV
Mu-type opioid receptor (Rattus norvegicus), sequence (P33535 whole entry): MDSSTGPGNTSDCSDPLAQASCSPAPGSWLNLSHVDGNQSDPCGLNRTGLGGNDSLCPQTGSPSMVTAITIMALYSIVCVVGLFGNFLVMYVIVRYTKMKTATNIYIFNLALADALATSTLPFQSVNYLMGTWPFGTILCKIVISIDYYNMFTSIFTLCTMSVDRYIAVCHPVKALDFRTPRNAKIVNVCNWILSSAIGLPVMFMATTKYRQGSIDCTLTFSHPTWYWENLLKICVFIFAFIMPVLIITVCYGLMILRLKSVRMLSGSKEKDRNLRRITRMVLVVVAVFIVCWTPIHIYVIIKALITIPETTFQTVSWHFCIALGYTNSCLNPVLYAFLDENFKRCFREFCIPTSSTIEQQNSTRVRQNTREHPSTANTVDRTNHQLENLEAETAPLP

| SMILES | Activity (Mus musculus [1]) | Activity (Mus musculus [2]) [%] | Activity (Mus musculus [3]) | Efficacy [4] | Activity (Mus musculus [5]) | Activity (Mus musculus [6]) | Efficacy [7] | Activity (Mus musculus [8]) | Activity (Mus musculus [9]) | Ke [10] [nM] | Efficacy [11] [%] |
| --- | --- | --- | --- | --- | --- | --- | --- | --- | --- | --- | --- |
| Cc1cc(O)cc(C)c1C[C@H](N)C(=O)N[C@@H]1CSCCSC(C)(C)[C@H](C(=O)N[C@@H](CO[C@@H]2O[C@H](CO)[C@@H](O)[C@H](O)[C@H]2O)C(N)=O)NC(=O)C2(Cc3ccccc3C2)NC1=O (H-[Dmt][dC][Aic][dPen]S(βGlc)-NH2; linker 2-4 via CH2CH2) | Active | 80 | inactive | inactive | Dose-dependent effect | Active | inactive | Active | inactive | 6.1 | – |
| Cc1cc(O)cc(C)c1C[C@H](N)C(=O)N[C@@H]1CSCCSC(C)(C)[C@H](C(=O)N[C@@H](CO)C(=O)O)NC(=O)C2(Cc3ccccc3C2)NC1=O (H-[Dmt][dC][Aic][dPen]S-OH; linker 2-4 via CH2CH2) | – | – | – | inactive | – | – | inactive | – | – | – | – |
| Cc1cc(O)cc(C)c1C[C@H](N)C(=O)N[C@@H]1CSCCSC(C)(C)[C@H](C(=O)O)NC(=O)C2(Cc3ccccc3C2)NC1=O (H-[Dmt][dC][Aic][dPen]-OH; linker 2-4 via CH2CH2) | – | – | – | inactive | – | – | inactive | – | – | 4.4 | 59 |
| Cc1cc(O)cc(C)c1C[C@H](N)C(=O)N[C@@H]1CSCCSC(C)(C)[C@H](C(=O)N[C@@H](CO)C(N)=O)NC(=O)C2(Cc3ccccc3C2)NC1=O (H-[Dmt][dC][Aic][dPen]S-NH2; linker 2-4 via CH2CH2) | – | – | – | inactive | – | – | inactive | – | – | – | – |
